From ChEMBL document CHEMBL3227946, “Antianaphylactic agents. 1. 2-(Acylamino)oxazoles” (1979)
The source made the active and inactive calls. How the calls were made is not given here.

Experiments:
Rattus norvegicus = test: Antianaphylactic activity in antiovalbumin IgE serum-treated Wistar rat at 2 x 100 mg/kg, po administered 2.5 hrs prior to ovalbumin challenge measured after 45 mins by passive cutaneous anaphylaxis test; type: functional, organism-based; design: dose 100 mg/kg; details: in the assay text read “2 hrs and again 30 mins prior to” for “2.5 hrs prior to”
Procedure, shortened: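 Female Wistar rats, shaved and lightly anaesthetized, received an intradermal abdominal injection of diluted rat antiovalbumin IgE serum. After 24 h they were challenged iv with ovalbumin mixed with dye. Compound was given at 2 h and again at 30 min before challenge. Rats were killed 45 min after challenge and the blue area on the inner skin surface was measured.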

[1] = Antianaphylactic activity in ovalbumin sensitized albino guinea pig chopped lung assessed as inhibition of antigen-induced slow-reacting substance of anaphylaxis release at 10 ug/mL after 15 mins relative to control; type: functional, Cavia porcellus
Procedure, shortened: (§1)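 Lungs were perfused with Tyrode's, chopped into 0.5-mm cubes and split into 100-mg aliquots. Aliquots were challenged with antigen ± compound and rocked at 37 °C for 15 min. Unchallenged controls gave spontaneous release. Supernatant histamine or SRS-A was bioassayed on guinea pig ileum against standards. Values are % inhibition, mean of four samples.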

[2] = Antianaphylactic activity in ovalbumin sensitized albino guinea pig chopped lung assessed as inhibition of antigen-induced histamine release at 10 ug/mL after 15 mins relative to control; type: functional, Cavia porcellus; procedure, shortened: as §1
[3] = Antianaphylactic activity in human chopped lung treated with atopic serum isolated from patients allergic to cocksfoot pollen assessed as inhibition of antigen-induced histamine release at 10 ug/mL after 15 mins relative to control; type: functional; details: 0.25 h
Procedure, shortened: (§2)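 Surgical human lung (bronchial carcinoma resections) was washed in Hank's, chopped into 0.5-mm cubes and incubated for 18 h at 18 °C with atopic serum from cocksfoot pollen-allergic patients. Tissue was washed, equilibrated in Tyrode's at 37 °C and challenged with saline pollen extract ± compound for 15 min. Histamine or SRS-A in the supernatant was bioassayed on guinea pig ileum. Values are % inhibition, mean of four samples.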

[4] = Antianaphylactic activity in human chopped lung treated with atopic serum isolated from patients allergic to cocksfoot pollen assessed as inhibition of antigen-induced slow-reacting substance of anaphylaxis release at 10 ug/mL after 15 mins relative to control; type: functional; details: 0.25 h; procedure, shortened: as §2

| SMILES | Activity (Rattus norvegicus) | inhibition (INH) [1] [%] | inhibition (INH) [2] [%] | inhibition at 10 µg/mL [3] [%] | inhibition at 10 µg/mL [4] [%] |
| --- | --- | --- | --- | --- | --- |
| C=CCN(C(=O)C(C)C)c1nc(C)co1 | inactive | 23 | 42 | – | – |
| CCCCN(C(=O)C(C)CC)c1nc(C)co1 (racemic) [listing 1 of 2 here] | inactive | – | – | – | – |
| Cc1coc(N(C(=O)C(C)C)C(C)C)n1 | inactive | 10 | – | 0 | 0 |
| CCCCN(C(=O)C(C)C)c1nc(-c2ccc(Cl)cc2)co1 | inactive | 37 | 44 | – | – |
| CCCCN(C(=O)C(C)CC)c1nc(C)co1 (stereo in doubt; 39) [listing 1 of 2 here] | – | 79 | 30 | – | – |
| CCCCN(C(=O)Cc1ccccc1)c1nc(C)co1 | inactive | 31 | 0 | – | – |
| CCCCN(C(=O)C(C)C)c1nc(C2CCCCC2)co1 | inactive | 0 | – | – | – |
| CCCCN(C(=O)C(C)C)c1ncc(C)o1 | inactive | 52 | 31 | – | – |
| CCC(C)CN(C(=O)C(C)C)c1nc(C)co1 (stereo unspecified) | inactive | 37 | 29 | – | – |
| CCC(=O)N(c1nc(C)co1)C(C)C | inactive | 17 | – | 0 | 0 |
| CCCCCCN(C(=O)C(C)C)c1nc(C)co1 | inactive | 42 | 18 | – | – |
| CCCC(=O)N(c1nc(C)co1)C1CCCCC1 | inactive | 29 | 37 | – | – |
| CCCCc1coc(N(CCCC)C(=O)C(C)C)n1 | inactive | 14 | – | – | – |
| CCCCCN(C(=O)CC)c1nc(C)co1 | inactive | 41 | 16 | – | – |
| CCCC(=O)N(c1nc(C)co1)C(C)CC (stereo unspecified) | inactive | 34 | 6 | – | – |
| CCCCCN(C(=O)C(C)C)c1nc(C)co1 | inactive | 66 | 28 | 14 | 47 |
| CCCCN(C(=O)C(C)C)c1ncco1 | inactive | 44 | 8 | – | – |
| CCCCN(C(=O)C(C)CC)c1nc(C)co1 (racemic) [listing 2 of 2 here] | – | 76 | 54 | 5 | 36 |
| CCCCCCC(=O)N(CCCC)c1nc(C)co1 | inactive | 8 | – | – | – |
| CCCCN(C(=O)C1CCCCCC1)c1nc(C)co1 | inactive | 49 | 0 | – | – |
| CC(=O)N(C)c1nc(C)co1 | inactive | 9 | 0 | – | – |
| CCC(C)N(C(=O)C(C)C)c1nc(C)co1 (stereo unspecified) | inactive | 13 | 3 | – | – |
| C=CCN(C(=O)CCC)c1nc(C)co1 | inactive | 31 | 51 | – | – |
| CCCCCCN(C(C)=O)c1nc(C)co1 | inactive | 8 | – | 13 | 15 |

| SMILES | Activity (Rattus norvegicus) | inhibition (INH) [1] [%] | inhibition (INH) [2] [%] | inhibition at 10 µg/mL [3] [%] | inhibition at 10 µg/mL [4] [%] |
| --- | --- | --- | --- | --- | --- |
| CCCCN(C(=O)C1CCCC1)c1nc(C)co1 | inactive | 66 | 47 | 0 | 69 |
| CC(=O)N(C)c1nc(C)c(C)o1 | inactive | 17 | – | – | – |
| CCCC(=O)N(CC(C)CC)c1nc(C)co1 (stereo unspecified) | inactive | 33 | 35 | – | – |
| CCCC(=O)N(CC)c1nc(C)co1 | inactive | 13 | 30 | – | – |
| CCCCN(C(=O)C(C)CC)c1nc(C)co1 (stereo in doubt; 38) [listing 1 of 2 here] | inactive | – | – | – | – |
| CCN(C(=O)C(C)C)c1nc(C)c(C)o1 | inactive | 21 | 13 | – | – |
| CCCCN(C(=O)C(CC)CC)c1nc(C)co1 | inactive | 55 | 29 | – | – |
| CCCCN(C(=O)CCC)c1nc(C)c(C)o1 | inactive | 37 | 46 | – | – |
| CN1CCC(=C2c3ccccc3CC(=O)c3sccc32)CC1.O=C(O)/C=C/C(=O)O [KETOTIFEN FUMARATE] | – | 38 | 37 | – | – |
| CCCCN(C(=O)CC1CCCC1)c1nc(C)co1 | inactive | 22 | 0 | 0 | 0 |
| CCCCC(=O)N(CCCC)c1nc(C)co1 | inactive | 49 | 21 | – | – |
| CCCCN(C(=O)C1CCC1)c1nc(C)c(C)o1 | inactive | 10 | 0 | – | – |
| Cc1coc(N(C)C(=O)C(C)C)n1 | inactive | 25 | 61 | – | – |
| CCCCN(C(=O)C(C)C)c1ncc(C2CCCCC2)o1 | inactive | 21 | – | – | – |
| CCCCN(C(C)=O)c1nc(C)co1 | inactive | 39 | 26 | – | – |
| CCCCN(C(=O)C(C)C)c1nc(CC)co1 | inactive | 41 | 20 | – | – |
| CCCCN(C(=O)C(C)C)c1ncc(CC)o1 | inactive | 35 | 52 | – | – |
| CCCCN(C(C)=O)c1nc(C)c(C)o1 | inactive | 32 | 13 | – | – |
| CCCCN(C(=O)C1CCCCC1)c1nc(C)co1 | inactive | 32 | 27 | 29 | 26 |
| CCCCN(C(=O)C(C)CC)c1nc(C)co1 (stereo in doubt; 39) [listing 2 of 2 here] | inactive | – | – | – | – |
| CCCCN(C(=O)C(C)CC)c1nc(C)co1 (stereo in doubt; 38) [listing 2 of 2 here] | – | 63 | 8 | – | – |
| CCCCC(=O)N(c1nc(C)co1)C(C)C | inactive | 0 | 0 | 0 | 0 |
| CCCCN(C(=O)C(C)C)c1nc(C)c(C)o1 | inactive | 43 | 49 | 49 | 43 |
| CCCCN(C(=O)C(C)C)c1nc(-c2ccccc2)co1 | inactive | 39 | 23 | – | – |
